The results in this text go back to ChEMBL document CHEMBL1158526, “Labeled 3-aryl-4-indolylmaleimide derivatives and their potential as angiogenic PET biomarkers” (Bioorg Med Chem, 2010).

Assay [1] has as its target Platelet-derived growth factor receptor alpha (Homo sapiens, UniProt P16234). The experiment in a line: Inhibition of PDGFRalpha after 80 mins by radiometric protein kinase assay. The method in brief: (§1)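 Radiometric [γ-33P]-ATP kinase assay with poly(Ala,Glu,Lys,Tyr) 6:2:5:1 substrate. Incubated 30 °C for 80 min, then stopped with 2% H3PO4 and washed with 0.9% NaCl. 33Pi incorporation read by scintillation counting. IC50 from 12 concentrations in triplicate; plate quality checked by Z'-factor.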

For another assay, the target named is Angiopoietin-1 receptor (Homo sapiens, UniProt Q02763). As to the kind of experiment: Inhibition of TIE2 after 80 mins by radiometric protein kinase assay. The method in brief:
as §1

For assay [2], the target named is Vascular endothelial growth factor receptor 1 (Homo sapiens, UniProt P17948). The experiment in a line: Inhibition of VEGFR1 after 80 mins by radiometric protein kinase assay. In outline:
(§2)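 Radiometric [γ-33P]-ATP kinase assay with poly(Glu,Tyr) 4:1 substrate. Reaction run 80 min at 30 °C, stopped with 2% H3PO4 and washed with 0.9% NaCl. 33Pi incorporation counted by microplate scintillation. IC50 from 12 concentrations tested in triplicate, with Z'-factor used as plate control.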

Assay [3] addresses Platelet-derived growth factor receptor beta (Homo sapiens, UniProt P09619). The experiment in a line: Inhibition of PDGFRbeta after 80 mins by radiometric protein kinase assay.
The target of assay [4] is Mast/stem cell growth factor receptor Kit (Homo sapiens, UniProt P10721). As to the kind of experiment: Inhibition of KIT after 80 mins by radiometric protein kinase assay. The method in brief: (§3)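 The substrate was Poly(Glu,Tyr)4:1. 12 concentrations were run in triplicate with 1% final DMSO, at 30 °C for 80 min. Reactions were stopped with 2% H₃PO₄, washed with 0.9% NaCl, and ³³P incorporation was read by scintillation counting.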
Sequence of Mast/stem cell growth factor receptor Kit (P10721 whole entry): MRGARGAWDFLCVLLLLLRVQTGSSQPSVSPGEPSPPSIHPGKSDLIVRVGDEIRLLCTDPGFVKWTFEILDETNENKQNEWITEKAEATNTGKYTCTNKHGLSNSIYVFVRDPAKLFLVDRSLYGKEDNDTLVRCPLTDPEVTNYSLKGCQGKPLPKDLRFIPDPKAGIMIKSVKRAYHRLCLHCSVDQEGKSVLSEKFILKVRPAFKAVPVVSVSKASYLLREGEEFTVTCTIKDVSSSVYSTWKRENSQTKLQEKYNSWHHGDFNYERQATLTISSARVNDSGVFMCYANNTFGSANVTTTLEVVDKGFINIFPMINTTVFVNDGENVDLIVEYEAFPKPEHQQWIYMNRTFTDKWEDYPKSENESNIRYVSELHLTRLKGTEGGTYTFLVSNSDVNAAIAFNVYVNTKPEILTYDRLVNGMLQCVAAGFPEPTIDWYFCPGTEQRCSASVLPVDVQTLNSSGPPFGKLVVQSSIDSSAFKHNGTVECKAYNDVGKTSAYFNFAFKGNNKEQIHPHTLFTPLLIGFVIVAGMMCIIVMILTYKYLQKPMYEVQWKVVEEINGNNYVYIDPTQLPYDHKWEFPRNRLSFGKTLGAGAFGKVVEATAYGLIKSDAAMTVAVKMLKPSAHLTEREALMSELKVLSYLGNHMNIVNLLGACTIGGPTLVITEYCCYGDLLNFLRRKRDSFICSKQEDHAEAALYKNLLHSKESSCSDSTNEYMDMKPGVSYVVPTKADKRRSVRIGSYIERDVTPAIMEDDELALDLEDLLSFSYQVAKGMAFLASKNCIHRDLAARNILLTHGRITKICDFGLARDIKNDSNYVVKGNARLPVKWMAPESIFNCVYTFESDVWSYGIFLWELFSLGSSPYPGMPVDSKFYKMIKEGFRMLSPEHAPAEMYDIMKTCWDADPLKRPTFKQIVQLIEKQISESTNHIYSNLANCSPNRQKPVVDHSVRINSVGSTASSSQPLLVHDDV

Assay [5] addresses Epidermal growth factor receptor (Homo sapiens, UniProt P00533). As to the kind of experiment: Inhibition of EGFR after 80 mins by radiometric protein kinase assay.
Assay [6] has as its target Receptor tyrosine-protein kinase erbB-2 (Homo sapiens, UniProt P04626). The experiment in a line: Inhibition of ERBB2 after 80 mins by radiometric protein kinase assay. In outline: as §3
Assay [7] deals with Insulin-like growth factor 1 receptor (Homo sapiens, UniProt P08069). The experiment in a line: Inhibition of IGF1R after 80 mins by radiometric protein kinase assay. The method in brief: as §2
Sequence of Insulin-like growth factor 1 receptor (P08069 31-736 limits assumed): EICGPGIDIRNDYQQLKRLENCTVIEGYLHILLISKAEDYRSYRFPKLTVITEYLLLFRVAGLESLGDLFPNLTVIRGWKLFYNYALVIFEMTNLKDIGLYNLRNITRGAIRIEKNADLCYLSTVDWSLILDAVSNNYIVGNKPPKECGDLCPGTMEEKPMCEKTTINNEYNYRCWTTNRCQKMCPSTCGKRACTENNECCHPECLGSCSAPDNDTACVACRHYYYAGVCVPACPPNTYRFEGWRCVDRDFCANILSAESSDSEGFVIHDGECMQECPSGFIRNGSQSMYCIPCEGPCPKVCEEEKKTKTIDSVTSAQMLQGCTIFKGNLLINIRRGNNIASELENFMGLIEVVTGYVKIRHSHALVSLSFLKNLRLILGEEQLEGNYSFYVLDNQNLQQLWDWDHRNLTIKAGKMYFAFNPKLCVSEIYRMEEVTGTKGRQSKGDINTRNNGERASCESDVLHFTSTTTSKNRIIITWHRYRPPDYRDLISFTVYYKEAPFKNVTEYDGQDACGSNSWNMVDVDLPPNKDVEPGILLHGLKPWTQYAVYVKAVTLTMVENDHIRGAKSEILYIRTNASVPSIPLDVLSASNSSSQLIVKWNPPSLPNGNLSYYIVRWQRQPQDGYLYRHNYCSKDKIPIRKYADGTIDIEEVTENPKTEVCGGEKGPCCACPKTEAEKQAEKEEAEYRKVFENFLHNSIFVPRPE
Sequence of Insulin-like growth factor 1 receptor (P08069 741-1367 limits assumed): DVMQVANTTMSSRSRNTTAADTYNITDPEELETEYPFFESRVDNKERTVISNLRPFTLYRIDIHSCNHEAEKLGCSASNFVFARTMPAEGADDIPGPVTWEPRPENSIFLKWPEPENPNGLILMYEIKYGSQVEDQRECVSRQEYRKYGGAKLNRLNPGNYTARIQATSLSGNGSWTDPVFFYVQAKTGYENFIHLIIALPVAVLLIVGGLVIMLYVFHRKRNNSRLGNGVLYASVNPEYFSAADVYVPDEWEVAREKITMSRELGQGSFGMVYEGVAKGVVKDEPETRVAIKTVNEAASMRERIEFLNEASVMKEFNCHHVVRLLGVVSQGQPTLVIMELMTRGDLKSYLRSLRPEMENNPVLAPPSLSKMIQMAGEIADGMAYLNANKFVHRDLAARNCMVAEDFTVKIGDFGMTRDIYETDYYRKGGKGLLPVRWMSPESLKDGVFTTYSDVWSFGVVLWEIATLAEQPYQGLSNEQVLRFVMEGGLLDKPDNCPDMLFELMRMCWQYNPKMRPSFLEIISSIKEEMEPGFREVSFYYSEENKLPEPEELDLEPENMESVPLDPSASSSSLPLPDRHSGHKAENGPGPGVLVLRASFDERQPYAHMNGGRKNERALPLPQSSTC
Assay [8] has as its target Vascular endothelial growth factor receptor 3 (Homo sapiens, UniProt P35916). The experiment in a line: Inhibition of VEGFR3 after 80 mins by radiometric protein kinase assay. In outline: as §2
For assay [9], the target named is T1, Vascular endothelial growth factor receptor 2 (Homo sapiens, UniProt P35968). As to the kind of experiment: Inhibition of VEGFR2 after 80 mins by radiometric protein kinase assay. The method in brief: as §2
T1 sequence (P35968 whole entry): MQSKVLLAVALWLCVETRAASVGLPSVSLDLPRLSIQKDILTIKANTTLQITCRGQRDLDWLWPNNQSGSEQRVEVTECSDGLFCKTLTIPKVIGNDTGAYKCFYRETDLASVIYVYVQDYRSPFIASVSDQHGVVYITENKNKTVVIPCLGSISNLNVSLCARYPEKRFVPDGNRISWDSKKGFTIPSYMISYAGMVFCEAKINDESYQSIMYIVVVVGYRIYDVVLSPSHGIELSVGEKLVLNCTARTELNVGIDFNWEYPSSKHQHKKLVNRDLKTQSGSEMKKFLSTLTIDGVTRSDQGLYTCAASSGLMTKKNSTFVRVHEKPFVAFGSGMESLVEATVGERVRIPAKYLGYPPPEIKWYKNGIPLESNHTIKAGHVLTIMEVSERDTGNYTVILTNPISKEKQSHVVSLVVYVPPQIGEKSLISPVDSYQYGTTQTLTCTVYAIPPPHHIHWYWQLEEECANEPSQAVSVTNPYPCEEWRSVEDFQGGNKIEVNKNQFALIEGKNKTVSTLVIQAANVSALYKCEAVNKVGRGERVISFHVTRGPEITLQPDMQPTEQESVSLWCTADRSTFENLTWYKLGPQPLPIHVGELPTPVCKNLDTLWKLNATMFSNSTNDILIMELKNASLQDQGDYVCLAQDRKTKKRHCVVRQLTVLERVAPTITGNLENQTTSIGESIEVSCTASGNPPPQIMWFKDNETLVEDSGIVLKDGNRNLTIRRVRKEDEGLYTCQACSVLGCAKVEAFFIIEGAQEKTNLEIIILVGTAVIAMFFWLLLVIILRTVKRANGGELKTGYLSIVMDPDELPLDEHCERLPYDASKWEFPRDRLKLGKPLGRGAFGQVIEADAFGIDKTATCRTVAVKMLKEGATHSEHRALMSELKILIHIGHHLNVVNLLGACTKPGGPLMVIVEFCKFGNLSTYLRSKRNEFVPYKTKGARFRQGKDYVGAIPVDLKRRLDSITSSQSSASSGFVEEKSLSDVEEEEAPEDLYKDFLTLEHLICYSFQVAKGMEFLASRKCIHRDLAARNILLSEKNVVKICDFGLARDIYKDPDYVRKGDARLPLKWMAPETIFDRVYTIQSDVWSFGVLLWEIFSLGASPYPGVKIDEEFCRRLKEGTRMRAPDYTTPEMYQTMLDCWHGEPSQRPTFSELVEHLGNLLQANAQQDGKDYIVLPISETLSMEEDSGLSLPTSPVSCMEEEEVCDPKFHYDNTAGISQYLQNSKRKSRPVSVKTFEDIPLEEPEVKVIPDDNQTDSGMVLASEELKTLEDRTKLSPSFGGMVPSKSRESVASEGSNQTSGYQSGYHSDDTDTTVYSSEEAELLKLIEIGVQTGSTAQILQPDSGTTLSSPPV
Assay [10] addresses T1, Vascular endothelial growth factor receptor 2. The settings on record: HEK293, 20 uM.
Assay [11] shares this target. The settings on record: HEK293, 10 uM.

Sequence of Receptor tyrosine-protein kinase erbB-2 (P04626 whole entry): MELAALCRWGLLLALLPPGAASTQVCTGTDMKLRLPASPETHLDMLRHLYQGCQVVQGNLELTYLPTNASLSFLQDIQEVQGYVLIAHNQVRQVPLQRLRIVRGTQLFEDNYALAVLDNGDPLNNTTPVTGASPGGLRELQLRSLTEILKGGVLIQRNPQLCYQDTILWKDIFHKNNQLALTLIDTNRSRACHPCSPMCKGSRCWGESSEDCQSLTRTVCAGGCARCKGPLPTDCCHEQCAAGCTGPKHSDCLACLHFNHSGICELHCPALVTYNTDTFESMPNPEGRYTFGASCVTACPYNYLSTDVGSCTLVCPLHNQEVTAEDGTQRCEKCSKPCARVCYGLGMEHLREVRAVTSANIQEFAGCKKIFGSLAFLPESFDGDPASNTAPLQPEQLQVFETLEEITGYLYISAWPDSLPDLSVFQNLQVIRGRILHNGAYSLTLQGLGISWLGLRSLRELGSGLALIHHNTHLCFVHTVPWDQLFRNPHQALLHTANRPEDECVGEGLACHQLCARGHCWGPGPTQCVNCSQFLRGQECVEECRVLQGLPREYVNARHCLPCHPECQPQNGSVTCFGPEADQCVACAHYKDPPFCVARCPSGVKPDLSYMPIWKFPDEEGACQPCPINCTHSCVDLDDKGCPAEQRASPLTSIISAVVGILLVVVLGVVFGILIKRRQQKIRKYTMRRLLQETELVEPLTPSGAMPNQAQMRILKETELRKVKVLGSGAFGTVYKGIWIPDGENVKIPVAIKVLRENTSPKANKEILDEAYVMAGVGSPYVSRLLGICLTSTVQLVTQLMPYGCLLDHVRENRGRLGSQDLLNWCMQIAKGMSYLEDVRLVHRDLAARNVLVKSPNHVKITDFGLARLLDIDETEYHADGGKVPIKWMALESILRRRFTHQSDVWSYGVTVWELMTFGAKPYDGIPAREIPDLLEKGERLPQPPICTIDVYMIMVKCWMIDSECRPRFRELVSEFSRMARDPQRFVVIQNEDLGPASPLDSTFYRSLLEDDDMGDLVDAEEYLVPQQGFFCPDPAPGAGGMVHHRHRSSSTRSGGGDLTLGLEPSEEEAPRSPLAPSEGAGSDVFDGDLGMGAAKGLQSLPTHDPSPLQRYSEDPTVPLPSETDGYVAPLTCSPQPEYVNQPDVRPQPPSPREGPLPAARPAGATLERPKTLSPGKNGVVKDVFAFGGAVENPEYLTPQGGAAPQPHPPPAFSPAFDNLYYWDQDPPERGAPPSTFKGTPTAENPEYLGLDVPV

As a reminder, the IC50 is the concentration at which inhibition is half-maximal. High values mean weaker potency in that assay, low ones greater potency in that assay. On to `COc1cc(C2=C(c3c[nH]c4ccc(Br)cc34)C(=O)NC2=O)cc(OC)c1OC`, for which the IC50 in assay [1] was found to be 1160 nM; against Angiopoietin-1 receptor, 2370 nM; in assay [2], 72.4 nM; in [3] it was 900 nM; in assay [4] it was 3220 nM; in assay [5], 5800 nM. For the same compound, the IC50 came out at 13300 nM in assay [6], 4240 nM in assay [7], 21 nM in assay [8] and 22.5 nM in assay [9].

On to `COc1cc(C2=C(c3c[nH]c4ccc(I)cc34)C(=O)NC2=O)cc(OC)c1OC`, for which the IC50 was 1310 nM in assay [1]; 3960 nM against Angiopoietin-1 receptor; 69.4 nM in [2]; 858 nM in assay [3]; 3330 nM in [4]; 15200 nM in assay [6]. Moreover, the IC50 is 3200 nM in [7], 29.5 nM in assay [8] and 24.9 nM in assay [9].

For the compound `COc1cc(C2=C(c3c[nH]c4ccccc34)C(=O)NC2=O)cc(OC)c1OC` [MALEIMIDE], the Stability is 68 % ID/g in assay [10] and 72 % ID/g in assay [11].
